Assay [1] concerns the target T1, Carnitine O-palmitoyltransferase 1, liver isoform (Rattus norvegicus, UniProt P32198).
T1 sequence (P32198 whole entry): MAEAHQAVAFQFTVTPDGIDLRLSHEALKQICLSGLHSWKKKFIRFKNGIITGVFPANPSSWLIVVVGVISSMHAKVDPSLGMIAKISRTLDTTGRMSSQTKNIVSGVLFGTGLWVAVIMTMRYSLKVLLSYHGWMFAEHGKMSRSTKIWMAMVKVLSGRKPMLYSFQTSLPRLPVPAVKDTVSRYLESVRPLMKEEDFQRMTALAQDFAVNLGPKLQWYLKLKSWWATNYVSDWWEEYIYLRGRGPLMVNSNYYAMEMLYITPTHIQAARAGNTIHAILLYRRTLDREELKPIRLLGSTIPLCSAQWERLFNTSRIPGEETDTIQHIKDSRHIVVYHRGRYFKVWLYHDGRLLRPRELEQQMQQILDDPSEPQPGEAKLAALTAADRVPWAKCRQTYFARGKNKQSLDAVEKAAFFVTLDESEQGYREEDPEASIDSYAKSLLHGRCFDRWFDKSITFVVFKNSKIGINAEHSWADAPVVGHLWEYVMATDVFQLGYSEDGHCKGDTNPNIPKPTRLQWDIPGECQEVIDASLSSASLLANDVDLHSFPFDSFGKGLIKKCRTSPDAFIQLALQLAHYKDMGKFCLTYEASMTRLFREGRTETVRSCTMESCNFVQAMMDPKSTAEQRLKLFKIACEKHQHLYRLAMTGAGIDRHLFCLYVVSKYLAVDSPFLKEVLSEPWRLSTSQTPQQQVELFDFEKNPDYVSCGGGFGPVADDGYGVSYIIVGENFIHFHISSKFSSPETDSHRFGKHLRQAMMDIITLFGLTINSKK
Kind of assay: Inhibition of rat liver mitochondrial carnitine palmitoyltransferase 1 using [14C]palmitoyl-CoA radioligand. Put shortly:
(§1)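 Performed on intact rat mitochondria: liver for L-CPT I, heart for M-CPT I. IC50 in µM calculated from the inhibition curve. Values are means of two determinations in triplicate, with variation between experiments under 8%.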

In assay [2] the target is T2, Carnitine O-palmitoyltransferase 1, muscle isoform (Rattus norvegicus, UniProt Q63704).
T2 sequence (Q63704 whole entry): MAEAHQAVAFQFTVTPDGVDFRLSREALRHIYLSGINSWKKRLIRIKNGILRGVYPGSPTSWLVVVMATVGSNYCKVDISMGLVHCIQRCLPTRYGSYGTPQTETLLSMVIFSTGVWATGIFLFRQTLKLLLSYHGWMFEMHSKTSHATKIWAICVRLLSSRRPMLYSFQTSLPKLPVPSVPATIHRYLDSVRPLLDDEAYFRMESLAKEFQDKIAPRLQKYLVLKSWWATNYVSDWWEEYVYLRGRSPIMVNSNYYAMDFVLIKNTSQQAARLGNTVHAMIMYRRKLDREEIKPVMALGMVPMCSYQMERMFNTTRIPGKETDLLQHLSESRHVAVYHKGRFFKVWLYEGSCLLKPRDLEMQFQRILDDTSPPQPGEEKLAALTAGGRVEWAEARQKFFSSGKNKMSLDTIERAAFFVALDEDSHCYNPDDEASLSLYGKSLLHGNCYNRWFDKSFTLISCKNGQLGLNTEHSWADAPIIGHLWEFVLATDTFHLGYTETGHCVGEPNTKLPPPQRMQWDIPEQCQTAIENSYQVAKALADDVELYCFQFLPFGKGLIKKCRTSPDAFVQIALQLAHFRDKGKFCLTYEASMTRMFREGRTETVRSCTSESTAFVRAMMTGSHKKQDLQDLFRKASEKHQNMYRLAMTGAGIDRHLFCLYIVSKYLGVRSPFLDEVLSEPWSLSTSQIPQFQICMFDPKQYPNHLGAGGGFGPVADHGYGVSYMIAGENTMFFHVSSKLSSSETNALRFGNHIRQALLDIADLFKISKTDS
Kind of assay: Inhibitory activity against rat heart mitochondrial carnitine palmitoyltransferase 1b using [14C]palmitoyl-CoA as radioligand. Put shortly:
as §1

pIC50: −log10 of the molar value.

Regarding `CCCCCCCCCNC(=O)OC(C[n+]1ccccc1)CP(=O)(O)O` (centres undefined), the pIC50 in assay [1] is under 3.52. On to `CCCCCCCCCCCCCCNC(CC(=O)[O-])C[N+](C)(C)C` (centres undefined), for which the pIC50 in assay [1] is 3.64. Same read-out and setting: the same measure for `CCCCCCCCCNC(=O)OC(C[N+](C)(C)C)CP(=O)([O-])O` (centres undefined): under 3.52; for `CCCCCCCCCCCCCCOC(=O)OC(C[N+]12CCC(CC1)CC2)CP(=O)([O-])O` (centres undefined): under 3.52. Turning to `CCCCCCCCCNC(=O)NC(CC(=O)[O-])C[N+](C)(C)C` (centres undefined), the pIC50 in assay [1] was 4.71; in assay [2], 4.08. In the case of `CCCCCCCCCNC(=O)OC(CC(=O)[O-])C[P+](C)(C)C` (centres undefined), the pIC50 in assay [1] is under 3.52. As to `CCCCCCCCCCCNS(=O)(=O)N[C@@H](CC(=O)[O-])C[N+](C)(C)C`, the negative logarithm of the IC50 (pIC50) in assay [1] is 5.22; in assay [2], under 5.00. Take `CCCCCCCCCCCCCCOC(=O)OC(CC(=O)[O-])C[N+]12CCC(CC1)CC2` (centres undefined): the pIC50 in assay [1] is under 3.52.

Consider `CCCCCCCCOC(=O)NC(CC(=O)[O-])C[N+](C)(C)C` (centres undefined), for which the pIC50 is 4.65 in assay [1] and 3.68 in assay [2].

As for `CCCCCCCCCCCCS(=O)(=O)N[C@H](CC(=O)[O-])C[N+](C)(C)C`, the pIC50 in assay [1] is 6.15; in assay [2], 5.47. The compound `CCCCCCCCCCCCCCOC(Cc1nn[n-]n1)C[N+](C)(C)C` (centres undefined) had a pIC50 in assay [1] of under 3.52. As for `CCCCCCCCCCS(=O)(=O)NC(CC(=O)[O-])C[N+](C)(C)C` (centres undefined), the figures for the pIC50 in assay [1] and in assay [2] were 5.80 and 5.64, respectively. The matching figures for `CCCCCCCCCNS(=O)(=O)NC(CC(=O)[O-])C[N+](C)(C)C` (centres undefined): 5.64 and 5.42. As for `CCCCCCCCCNC(=O)OC(CC(=O)[O-])C[N+](C)(C)C` (centres undefined), the pIC50 in assay [1] was under 3.52. On to `CCCCCCCCCCCCS(=O)(=O)N[C@@H](CC(=O)[O-])C[N+](C)(C)C`, for which the pIC50 in assay [1] is 5.22; in assay [2], under 5.00. Compound `CCCCCCCCOC(CC(=O)[O-])C[N+](C)(C)C` (centres undefined) gave a pIC50 in assay [1] of under 3.52. On the same count and under the same terms, as for `CCCCCCCCCNC(=S)NC(CC(=O)[O-])C[N+](C)(C)C` (centres undefined), the figure is 3.91.

Consider `CCCCCCCCCCCNS(=O)(=O)N[C@H](CC(=O)[O-])C[N+](C)(C)C`, for which the results for the pIC50 in assay [1] and in assay [2] were 6.10 and 5.24, respectively.

With `CCCCCCCCCOC(=O)OC(CC(=O)O)C[N+](C)(C)C` (centres undefined), the pIC50 in assay [1] is under 3.52. The same measure, in the same setting: as for `CCCCCCCCNC(CC(=O)[O-])C[N+](C)(C)C` (centres undefined), the figure is under 3.52; as for `CCCCCCCCCCCCCCOC(CC(=O)[O-])C[N+](C)(C)C` (centres undefined), 4.33.

What is called pIC50 is the negative decadic logarithm of the IC50, by convention in mol/L.

Values taken from ChEMBL document CHEMBL1134532, “Reversible carnitine palmitoyltransferase inhibitors with broad chemical diversity as potential antidiabetic agents” (J Med Chem, 2001).
